{"source": "ChEMBL document CHEMBL3822431", "about": "“Hydroxychalcone inhibitors of Streptococcus mutans glucosyl transferases and biofilms as potential anticaries agents” (Bioorg Med Chem Lett, 2016)", "key": {"Streptococcus mutans [1]": {"system": "Streptococcus mutans", "experiment": "Inhibition of biofilm formation of Streptococcus mutans UA159 after 16 hrs by crystal violet staining based serial dilution method", "format": "functional, organism-based", "in_short": "(§1)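 S. mutans UA159 co-incubated with compound at various concentrations; biofilm quantified by crystal violet protocol, read at OD562.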"}, "Streptococcus mutans [2]": {"system": "Streptococcus mutans", "experiment": "Growth inhibition of Streptococcus mutans UA159 after 16 hrs", "format": "organism-based", "in_short": "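S. mutans UA159 co-incubated with compound at various concentrations; growth measured at OD470.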"}, "Streptococcus mutans [3]": {"system": "Streptococcus mutans", "experiment": "Inhibition of biofilm formation of Streptococcus mutans UA159 at 200 uM after 16 hrs by crystal violet staining", "format": "functional", "conditions": "for inhibition at 200 µM: UA159, 16 h", "in_short": "as §1"}, "Streptococcus mutans [4]": {"system": "Streptococcus mutans", "experiment": "Growth inhibition of Streptococcus mutans UA159 at 200 uM after 24 hrs", "format": "organism-based", "conditions": "for inhibition at 200 µM: Streptococcus mutans, UA159, 24 h, read-out: GI; for growth inhibition (GI): streptococcus mutans, in vivo, 24 h, 200 µM", "in_short": "(§2)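 S. mutans UA159, S. sanguinis or S. gordonii co-incubated with compound at various concentrations; growth read as OD470; inhibition expressed relative to DMSO.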"}, "Streptococcus mutans [5]": {"system": "Streptococcus mutans", "experiment": "Inhibition of biofilm formation of Streptococcus mutans UA159 at 25 to 100 uM by Syto9 staining based assay", "format": "functional, organism-based", "in_short": "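S. mutans UA159 wild type co-incubated with compound at various concentrations; resulting biofilms stained with Syto9 and examined by microscopy.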"}, "[6]": {"molecular_target": "T1, Glucosyltransferase-SI (Streptococcus mutans serotype c (strain ATCC 700610 / UA159)) (UniProt P13470)", "T1 sequence (whole entry)": "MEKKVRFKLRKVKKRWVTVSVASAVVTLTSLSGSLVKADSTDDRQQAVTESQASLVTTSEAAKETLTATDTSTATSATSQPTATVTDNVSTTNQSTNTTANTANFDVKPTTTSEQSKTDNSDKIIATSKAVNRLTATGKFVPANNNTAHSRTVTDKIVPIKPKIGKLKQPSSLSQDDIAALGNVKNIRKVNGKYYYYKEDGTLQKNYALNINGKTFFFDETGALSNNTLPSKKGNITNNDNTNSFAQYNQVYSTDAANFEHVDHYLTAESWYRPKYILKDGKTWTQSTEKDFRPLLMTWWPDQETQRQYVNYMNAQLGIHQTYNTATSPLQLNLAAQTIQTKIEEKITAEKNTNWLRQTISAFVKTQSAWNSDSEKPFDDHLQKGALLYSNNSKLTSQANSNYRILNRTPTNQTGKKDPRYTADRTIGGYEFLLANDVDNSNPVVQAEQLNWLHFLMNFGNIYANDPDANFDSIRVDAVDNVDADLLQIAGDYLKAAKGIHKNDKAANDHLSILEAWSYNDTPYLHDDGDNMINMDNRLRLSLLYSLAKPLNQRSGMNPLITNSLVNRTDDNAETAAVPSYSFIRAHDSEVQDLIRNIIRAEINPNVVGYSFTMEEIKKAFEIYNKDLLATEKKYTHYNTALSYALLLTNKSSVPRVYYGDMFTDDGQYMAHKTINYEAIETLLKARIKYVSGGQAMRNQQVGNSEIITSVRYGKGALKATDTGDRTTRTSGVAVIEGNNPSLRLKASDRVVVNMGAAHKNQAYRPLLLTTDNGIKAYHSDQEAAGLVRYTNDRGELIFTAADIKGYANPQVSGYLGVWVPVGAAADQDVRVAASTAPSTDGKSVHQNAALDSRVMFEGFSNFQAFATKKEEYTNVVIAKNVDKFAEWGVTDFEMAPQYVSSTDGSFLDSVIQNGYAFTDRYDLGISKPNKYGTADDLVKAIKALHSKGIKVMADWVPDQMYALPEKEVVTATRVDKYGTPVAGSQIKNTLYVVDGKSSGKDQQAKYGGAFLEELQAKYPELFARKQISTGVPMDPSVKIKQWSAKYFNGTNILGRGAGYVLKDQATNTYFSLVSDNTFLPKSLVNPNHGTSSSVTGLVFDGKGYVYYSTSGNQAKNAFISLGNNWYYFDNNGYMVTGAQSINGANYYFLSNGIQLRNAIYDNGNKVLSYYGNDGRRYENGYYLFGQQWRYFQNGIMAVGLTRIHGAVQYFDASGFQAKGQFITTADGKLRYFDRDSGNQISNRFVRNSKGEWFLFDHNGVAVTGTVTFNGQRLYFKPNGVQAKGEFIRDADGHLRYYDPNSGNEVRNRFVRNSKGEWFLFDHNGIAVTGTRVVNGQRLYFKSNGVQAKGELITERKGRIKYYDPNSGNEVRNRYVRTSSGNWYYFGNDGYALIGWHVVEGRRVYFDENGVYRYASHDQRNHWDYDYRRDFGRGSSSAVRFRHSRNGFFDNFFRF", "experiment": "Inhibition of Wild-type Streptococcus mutans UA159 glucosyltransferase C at 50 uM by coomassie blue staining based SDS-PAGE method", "in_short": "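Compound (50 µM) added to overnight S. mutans UA159 wild-type cultures; Gtfs collected and concentrated from supernatants, run on SDS-PAGE in duplicate; one gel Coomassie blue stained for protein levels.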"}, "[7]": {"molecular_target": "T1, Glucosyltransferase-SI (Streptococcus mutans serotype c (strain ATCC 700610 / UA159))", "experiment": "Inhibition of Wild-type Streptococcus mutans UA159 glucosyltransferase C at 50 uM by zymography", "in_short": "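Compound (50 µM) added to overnight S. mutans UA159 wild-type cultures; Gtfs concentrated from supernatants, run on duplicate SDS-PAGE; second gel used for zymogram, glucan band intensity taken as Gtf activity.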"}, "Streptococcus mutans [8]": {"system": "Streptococcus mutans", "experiment": "Selectivity index, ratio of growth inhibition IC50 for Streptococcus mutans UA159 to biofilm inhibition IC50 for Streptococcus mutans UA159"}, "Streptococcus sanguinis": {"system": "Streptococcus sanguinis", "experiment": "Growth inhibition of Streptococcus sanguinis SK36 at 200 uM after 24 hrs", "conditions": "SK36, 24 h, read-out: GI", "in_short": "as §2"}, "Streptococcus gordonii": {"system": "Streptococcus gordonii", "experiment": "Growth inhibition of Streptococcus gordonii at 200 uM after 24 hrs", "format": "organism-based", "conditions": "read-out: GI", "in_short": "as §2"}, "[9]": {"conditions": "Streptococcus mutans, UA159, 16 h"}, "[10]": {"conditions": "Streptococcus mutans, UA159, 16 h, read-out: IC50"}}, "note": "Active and inactive are the calls of the source. No cut-off for these calls is given here."}
{"compound": "COc1cc(/C=C/C(=O)c2ccccc2O)ccc1O", "values": [{"measurement": "IC50", "setting": "Streptococcus mutans [1]; [9]", "value": 61, "unit": "µM"}, {"measurement": "IC50", "setting": "Streptococcus mutans [2]; [10]", "value": 44, "unit": "µM"}, {"measurement": "inhibition at 200 µM", "setting": "Streptococcus mutans [3]", "value": 86, "unit": "%"}, {"measurement": "inhibition at 200 µM", "setting": "Streptococcus mutans [4]", "value": 85, "unit": "%"}]}
{"compound": "O=C(/C=C/c1ccccc1O)c1ccc(O)cc1O", "values": [{"measurement": "inhibition", "setting": "Streptococcus mutans [3]", "value": "inactive"}, {"measurement": "growth inhibition (GI)", "setting": "Streptococcus mutans [4]", "value": "Not Active"}]}
{"compound": "O=C(/C=C/c1ccc(O)cc1O)c1cccc(O)c1", "note": "(stereo in doubt; 9) [listing 1 of 2 here]", "values": [{"measurement": "inhibition", "setting": "Streptococcus mutans [1]", "value": "Dose-dependent effect"}, {"measurement": "inhibition", "setting": "Streptococcus mutans [5]", "value": "Active"}]}
{"compound": "COc1ccc(/C=C/C(=O)c2ccc(OC)c(OC)c2)cc1O", "values": [{"measurement": "inhibition at 200 µM", "setting": "Streptococcus mutans [3]", "value": 27, "unit": "%"}, {"measurement": "inhibition at 200 µM", "setting": "Streptococcus mutans [4]", "value": 30, "unit": "%"}]}
{"compound": "O=C(/C=C/c1cc(O)c(O)cc1O)c1ccccc1O", "note": "(stereo in doubt; 18d) [listing 1 of 2 here]", "values": [{"measurement": "inhibition", "setting": "[6]", "value": "Active"}, {"measurement": "inhibition", "setting": "[7]", "value": "Active"}]}
{"compound": "COc1ccc(/C=C/C(=O)c2cc(N(C)C)c(O)c(N(C)C)c2)cc1", "values": [{"measurement": "inhibition", "setting": "Streptococcus mutans [3]", "value": "inactive"}, {"measurement": "growth inhibition (GI)", "setting": "Streptococcus mutans [4]", "value": "Not Active"}]}
{"compound": "COc1ccc(/C=C/C(=O)c2cc(O)ccc2O)cc1", "values": [{"measurement": "inhibition at 200 µM", "setting": "Streptococcus mutans [3]", "value": 87, "unit": "%"}, {"measurement": "inhibition at 200 µM", "setting": "Streptococcus mutans [4]", "value": 76, "unit": "%"}]}
{"compound": "O=C(/C=C/c1cc(O)c(O)cc1O)c1ccccc1O", "note": "(stereo in doubt; 18d) [listing 2 of 2 here]", "values": [{"measurement": "IC50", "setting": "Streptococcus mutans [1]", "value": 76, "unit": "µM"}, {"measurement": "IC50", "setting": "Streptococcus mutans [2]; read-out: IC50", "value": 376, "unit": "µM"}, {"measurement": "Ratio IC50", "setting": "Streptococcus mutans [8]", "value": 4.9}]}
{"compound": "COc1cc(C(=O)/C=C/c2ccccc2O)ccc1O", "values": [{"measurement": "IC50", "setting": "Streptococcus mutans [1]; [9]", "value": 34, "unit": "µM"}, {"measurement": "IC50", "setting": "Streptococcus mutans [2]; [10]", "value": 40, "unit": "µM"}, {"measurement": "inhibition at 200 µM", "setting": "Streptococcus mutans [3]", "value": 85, "unit": "%"}, {"measurement": "inhibition at 200 µM", "setting": "Streptococcus mutans [4]", "value": 71, "unit": "%"}]}
{"compound": "O=C(/C=C/c1cc(O)c(O)cc1O)c1ccccc1O", "note": "(stereo in doubt; 18c)", "values": [{"measurement": "IC50", "setting": "Streptococcus mutans [1]", "value": 224, "unit": "µM"}, {"measurement": "IC50", "setting": "Streptococcus mutans [2]; [10]", "value": 323, "unit": "µM"}, {"measurement": "Ratio IC50", "setting": "Streptococcus mutans [8]", "value": 1.5}]}
{"compound": "O=C(/C=C/c1ccc(O)cc1O)c1cccc(O)c1", "note": "(stereo in doubt; 9) [listing 2 of 2 here]", "values": [{"measurement": "IC50", "setting": "Streptococcus mutans [1]", "value": 32, "unit": "µM"}, {"measurement": "IC50", "setting": "Streptococcus mutans [2]", "value": "Not Active"}, {"measurement": "inhibition at 200 µM", "setting": "Streptococcus sanguinis", "value": 10, "unit": "%"}, {"measurement": "inhibition at 200 µM", "setting": "Streptococcus gordonii", "value": 10, "unit": "%"}, {"measurement": "inhibition at 200 µM", "setting": "Streptococcus mutans [3]", "value": 93, "unit": "%"}, {"measurement": "inhibition at 200 µM", "setting": "Streptococcus mutans [4]", "value": 10, "unit": "%"}]}
{"compound": "O=C(/C=C/c1ccc(O)cc1)c1ccccc1O", "values": [{"measurement": "inhibition at 200 µM", "setting": "Streptococcus mutans [3]", "value": 27, "unit": "%"}, {"measurement": "inhibition at 200 µM", "setting": "Streptococcus mutans [4]", "value": 48, "unit": "%"}]}
{"compound": "O=C(/C=C/c1cccc(O)c1)c1ccccc1O", "values": [{"measurement": "IC50", "setting": "Streptococcus mutans [1]; [9]", "value": 64, "unit": "µM"}, {"measurement": "IC50", "setting": "Streptococcus mutans [2]; [10]", "value": 32, "unit": "µM"}, {"measurement": "inhibition at 200 µM", "setting": "Streptococcus mutans [3]", "value": 84, "unit": "%"}, {"measurement": "inhibition at 200 µM", "setting": "Streptococcus mutans [4]", "value": 86, "unit": "%"}]}
{"compound": "COc1cc(/C=C/C(=O)c2ccc(O)cc2)cc(OC)c1OC", "values": [{"measurement": "growth inhibition (GI)", "setting": "Streptococcus mutans [4]", "value": "Not Active"}]}
{"compound": "O=C(/C=C/c1ccc(O)cc1O)c1cccc(O)c1", "note": "(stereo in doubt; 9a)", "values": [{"measurement": "IC50", "setting": "Streptococcus mutans [1]", "value": 68, "unit": "µM"}, {"measurement": "Ratio IC50", "setting": "Streptococcus mutans [8]", "value": 9.4}]}
{"compound": "O=C(/C=C/c1ccccc1O)c1cccc(O)c1", "values": [{"measurement": "growth inhibition (GI)", "setting": "Streptococcus mutans [4]", "value": "Not Active"}]}
{"compound": "O=C(/C=C/c1cc(Cl)cc(Cl)c1O)c1cccc(O)c1", "values": [{"measurement": "inhibition at 200 µM", "setting": "Streptococcus mutans [3]", "value": 81, "unit": "%"}, {"measurement": "inhibition at 200 µM", "setting": "Streptococcus mutans [4]", "value": 82, "unit": "%"}]}
{"compound": "O=C(/C=C/c1ccccc1)c1ccc(O)cc1O", "note": "[2',4'-DIHYDROXYCHALCONE]", "values": [{"measurement": "inhibition", "setting": "Streptococcus mutans [3]", "value": "inactive"}, {"measurement": "growth inhibition (GI)", "setting": "Streptococcus mutans [4]", "value": "Not Active"}]}
{"compound": "COc1ccc(/C=C/C(=O)c2ccc3c(c2)OCO3)cc1O", "values": [{"measurement": "inhibition", "setting": "Streptococcus mutans [3]", "value": "inactive"}, {"measurement": "growth inhibition (GI)", "setting": "Streptococcus mutans [4]", "value": "Not Active"}]}
